Source: ChEMBL document CHEMBL3593189, “Kadcoccinic Acids A-J, Triterpene Acids from Kadsura coccinea” (J Nat Prod, 2015)

What was measured:
[1] = system: Human immunodeficiency virus 1; experiment: Antiviral activity against HIV1 assessed as inhibition of cytopathic effect by microtiter syncytium formation infectivity assay; assay type: functional, organism-based
Method in brief: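 HIV-1 cytopathic-effect inhibition read as syncytium formation in microtiter format; EC50 derived. AZT positive control.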

[2] = Cytotoxicity against human C8166 cells by MTT assay; assay type: cell-based
Method in brief: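 C8166 cells assessed for cytotoxicity by MTT; CC50 derived. AZT positive control.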

[3] = Therapeutic index, ratio of CC50 for human C8166 cells to EC50 for HIV1; assay type: cell-based; conditions: read-out: Ratio CC50/EC50
Method in brief: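 Therapeutic index computed as CC50 (MTT cytotoxicity in C8166 cells) divided by EC50 (inhibition of HIV-1 cytopathic effect, syncytium formation in microtiter assay).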

A549 = experiment: Cytotoxicity against human A549 cells after 48 hrs by MTT assay; assay type: functional, cell-based; conditions: A549, 48 h
HL-60 = experiment: Cytotoxicity against human HL60 cells after 48 hrs by MTT assay; assay type: functional, cell-based; conditions: HL-60, 48 h
MCF7 = experiment: Cytotoxicity against human MCF7 cells after 48 hrs by MTT assay; assay type: functional, cell-based; conditions: MCF7, 48 h
SMMC-7721 = experiment: Cytotoxicity against human SMMC7721 cells after 48 hrs by MTT assay; assay type: functional, cell-based; conditions: SMMC-7721, 48 h
SW480 = experiment: Cytotoxicity against human SW480 cells after 48 hrs by MTT assay; assay type: functional, cell-based; conditions: SW480, 48 h

Compound: C=C1[C@@H]([C@H](C)CC/C=C(/C)C(=O)O)CC[C@@]2(C)[C@@H]3CC[C@@H](C(C)(C)O)[C@](C)(CCC(=O)OC)C3=C[C@@H]12
- EC50 [1]: 81.2 µM
- CC50 [2]: 142 µM
- selectivity ratio [3]: 1.8
- IC50 (A549): > 10 µM
- IC50 (HL-60): > 10 µM
- IC50 (MCF7): > 10 µM
- IC50 (SMMC-7721): > 10 µM
- IC50 (SW480): > 10 µM

Compound: CO[C@@]12CC[C@H]3C(C)(C)C(=O)CC[C@]3(C)C1=CC1=C(C=O)[C@@H]([C@H](C)CC/C=C(/C)C(=O)O)CC[C@]12C
- EC50 [1]: 116 µM
- CC50 [2]: > 200 µM
- selectivity ratio [3]: > 1.7

Compound: C=C(C)[C@@H]1CC[C@@H]2C(=C[C@@]3(OC)C(=C)[C@@H]([C@H](C)CC/C=C(/C)C(=O)O)CC[C@@]23C)[C@@]1(C)CCC(=O)O
- EC50 [1]: 70 µM
- CC50 [2]: 184 µM
- selectivity ratio [3]: 2.6
- IC50 (A549): > 10 µM
- IC50 (HL-60): > 10 µM
- IC50 (MCF7): > 10 µM
- IC50 (SMMC-7721): > 10 µM
- IC50 (SW480): > 10 µM

Compound: C=C1[C@@H]([C@H](C)CC/C=C(/C)C(=O)O)CC[C@@]2(C)[C@@H]3CC[C@@H](C(C)(C)C(=O)O)[C@](C)(CC(=O)O)C3=C[C@@H]12
- EC50 [1]: 68.7 µM
- CC50 [2]: > 200 µM
- selectivity ratio [3]: > 2.9
- IC50 (A549): > 10 µM
- IC50 (HL-60): > 10 µM
- IC50 (MCF7): > 10 µM
- IC50 (SMMC-7721): > 10 µM
- IC50 (SW480): > 10 µM

Compound: C=C1[C@@H]([C@H](C)CC/C=C(/C)C(=O)O)CC[C@@]2(C)[C@@H]3CC[C@@H](C(C)(C)O)[C@](C)(CCC(=O)O)C3=C[C@@H]12
- EC50 [1]: 58.7 µM
- CC50 [2]: 143 µM
- selectivity ratio [3]: 2.4

Compound: C=C1[C@@H]([C@H](C)CC/C=C(/C)C(=O)O)CC[C@@]2(C)[C@@H]3CC[C@@H](C(=C)C)[C@](C)(CCC(=O)O)C3=C[C@@H]12
- EC50 [1]: 88.2 µM
- CC50 [2]: 203 µM
- selectivity ratio [3]: 2.3
- IC50 (A549): > 10 µM
- IC50 (HL-60): > 10 µM
- IC50 (MCF7): > 10 µM
- IC50 (SMMC-7721): > 10 µM
- IC50 (SW480): > 10 µM

Compound: C=C1[C@@H]([C@H](C)CC/C=C(/C)C(=O)O)CC[C@@]2(C)[C@@H]3CC[C@H]4C(C)(C)OC(=O)CC[C@]4(C)C3=C[C@@H]12
- IC50 (A549): > 10 µM
- IC50 (HL-60): > 10 µM
- IC50 (MCF7): > 10 µM
- IC50 (SMMC-7721): > 10 µM
- IC50 (SW480): > 10 µM

Compound: Cc1cn([C@H]2C[C@H](N=[N+]=[N-])[C@@H](CO)O2)c(=O)[nH]c1=O [ZIDOVUDINE]
- EC50 [1]: 0.02 µM
- CC50 [2]: 4690 µM
- selectivity ratio [3]: > 230000

Compound: CC1=C([C@H](C)CC/C=C(/C)C(=O)O)CC[C@@]2(C)[C@@H]3CC[C@H]4C(C)(C)C(=O)CC[C@]4(C)C3=C[C@@H]12
- EC50 [1]: 62 µM
- CC50 [2]: 116 µM
- selectivity ratio [3]: 1.9
- IC50 (A549): > 10 µM
- IC50 (HL-60): > 10 µM
- IC50 (MCF7): > 10 µM
- IC50 (SMMC-7721): > 10 µM
- IC50 (SW480): > 10 µM

Compound: C=C1[C@@H]([C@H](C)CC/C=C(/C)C(=O)O)CC[C@@]2(C)C3=C(C[C@@H]12)[C@@](C)(CC(=O)O)[C@H](C(C)(C)C(=O)O)CC3
- EC50 [1]: 120 µM
- CC50 [2]: > 200 µM
- selectivity ratio [3]: > 1.7
